Source: ChEMBL document CHEMBL1128333, “Derivatives of cis-2-amino-8-hydroxy-1-methyltetralin: mixed 5-HT1A-receptor agonists and dopamine D2-receptor antagonists” (J Med Chem, 1995)

Experiments:
Rattus norvegicus [1] = organism: Rattus norvegicus; test: 5-HT content of rat hippocampus reflecting 5-HT metabolism and turnover; assay type: functional; set-up: concentration or dose not given beside the values
Method in brief: (§1)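 Male Sprague–Dawley rats (260–310 g) received compound sc in 0.9% NaCl; saline controls. Rats were decapitated 35–45 min post-injection, and hippocampus and striatum were dissected and frozen. Tissue was homogenized in 0.1 M perchloric acid with α-methyl-5-hydroxytryptophan as internal standard, centrifuged and filtered, then analysed by HPLC-EC at 0.85 V (mobile phase pH 2.69, 35 °C). Values are percent of control, mean ± SEM.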

Rattus norvegicus [2] = organism: Rattus norvegicus; test: Ratio of turnover (DOPAC to DA) in rat brain striatum compared to control.; assay type: functional; method in brief: as §1
Rattus norvegicus [3] = test: Forepaw treading (FPT) behavior was studied in rats after subcutaneous administration of 32 uM/Kg of compound; 0/4; assay type: functional
Method in brief: (§2)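 Test compounds were given at 32 μmol/kg and the reference 5-HT1A agonist at 1 μmol/kg. Flat body posture, forepaw treading and hind limb abduction were each scored as absent or present. Values are animals showing the behavior out of animals tested, analysed by Fisher's exact test. Male Sprague–Dawley rats, 260–310 g.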

[4] = biological target: T1, 5-hydroxytryptamine receptor 1A (Rattus norvegicus, UniProt P19327); test: Binding affinity for 5-hydroxytryptamine 1A receptor in rat brain tissue using [3H]8-OH-DPAT as radioligand; assay type: tissue-based
T1 sequence (P19327 whole entry): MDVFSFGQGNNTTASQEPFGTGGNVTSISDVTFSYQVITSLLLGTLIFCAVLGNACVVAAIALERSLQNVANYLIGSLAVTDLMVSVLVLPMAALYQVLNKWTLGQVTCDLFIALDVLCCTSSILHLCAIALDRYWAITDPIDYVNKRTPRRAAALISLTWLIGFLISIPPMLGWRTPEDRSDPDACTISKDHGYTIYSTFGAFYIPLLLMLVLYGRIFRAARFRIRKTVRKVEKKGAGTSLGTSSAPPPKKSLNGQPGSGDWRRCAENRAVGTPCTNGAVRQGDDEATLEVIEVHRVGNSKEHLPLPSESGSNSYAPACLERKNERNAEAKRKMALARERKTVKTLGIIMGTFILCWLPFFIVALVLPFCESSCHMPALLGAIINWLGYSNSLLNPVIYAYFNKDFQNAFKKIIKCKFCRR
Method in brief: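 Membranes from male Sprague–Dawley rat cortex plus hippocampus, homogenized in 50 mM Tris-HCl with 4.0 mM CaCl2 and 5.7 mM ascorbic acid, pH 7.5, and preincubated 10 min at 37 °C with 10 μM pargyline. Assay used 5 mg/mL tissue and 2 nM [3H]-8-OH-DPAT, 10 min at 37 °C. Nonspecific binding was defined with 10 μM 5-HT. Bound ligand was separated on GF/B filters and counted; data were fitted by nonlinear regression.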

Rattus norvegicus [5] = organism: Rattus norvegicus; test: DA (dopamine) content of rat striatum reflecting DA metabolism and turnover; assay type: functional; method in brief: as §1
Rattus norvegicus [6] = test: Flat body posture behavior was studied in rats after subcutaneous administration of 32 uM/Kg of compound; 0/4; assay type: functional; method in brief: as §2
Rattus norvegicus [7] = test: Change in body temperature in rats after subcutaneous administration; assay type: functional
Method in brief: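 Rectal temperature was taken with an electrical thermometer, probe inserted 3.5 cm, before and 30 min after sc injection in 0.9% NaCl. Values are the change from the preinjection reading, analysed by Tukey HSD versus saline-treated rats. Male Sprague–Dawley rats, 260–310 g.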

Rattus norvegicus [8] = organism: Rattus norvegicus; test: DOPAC (3,4-dihydroxyphenylacetic acid) content of rat striatum reflecting DA metabolism and turnover; assay type: functional; set-up: concentration or dose not given beside the values; method in brief: as §1
Rattus norvegicus [9] = test: Cage leaving response was studied in rats after subcutaneous administration of 32 uM/Kg of compound; 3/4; assay type: functional
Rattus norvegicus [10] = organism: Rattus norvegicus; test: 5-HIAA (5-Hydroxyindoleacetic acid) content of rat hippocampus reflecting 5-HT metabolism and turnover; assay type: functional; set-up: concentration or dose not given beside the values; method in brief: as §1
Rattus norvegicus [11] = organism: Rattus norvegicus; test: HVA (Homovanillic acid)content of rat striatum reflecting DA metabolism and turnover; assay type: functional; set-up: concentration or dose not given beside the values
Rattus norvegicus [12] = organism: Rattus norvegicus; test: Ratio of serotonin turnover (5HIAA to 5-HT) in rat brain hippocampus compared to control; assay type: functional; method in brief: as §1
Rattus norvegicus [13] = test: Cage leaving response was studied in rats after subcutaneous administration of 32 uM/Kg of compound; 3/5; assay type: functional
Rattus norvegicus [14] = test: Forepaw treading (FPT) behavior was studied in rats after subcutaneous administration of 32 uM/Kg of compound; 0/5; assay type: functional
Rattus norvegicus [15] = test: Flat body posture behavior was studied in rats after subcutaneous administration of 32 uM/Kg of compound; 0/5; assay type: functional
Rattus norvegicus [16] = test: Cage leaving response was studied in rats after subcutaneous administration of 32 uM/Kg of compound; 4/5; assay type: functional
D(2) dopamine receptor = D(2) dopamine receptor (Homo sapiens, UniProt P14416); test: In vitro binding affinity towards human Dopamine receptor D2A was determined in mouse fibroblast LtK cells using [3H]raclopride; assay type: cell-based
Method in brief: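 Membranes from Ltk− mouse fibroblasts stably expressing human D2A receptors, at 80–100 pM receptor. Buffer was 50 mM Tris-HCl, 120 mM NaCl, 5 mM KCl, 1.5 mM CaCl2, 4 mM MgCl2, 1 mM EDTA, pH 7.4. Incubation with [3H]raclopride was 60 min at 22 °C, in duplicate, with 1 μM (+)-butaclamol for nonspecific binding. Bound ligand was separated on GF/B filters; data were fitted by nonlinear regression.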

Rattus norvegicus [17] = test: Cage leaving response was studied in rats after subcutaneous administration of 32 uM/Kg of compound; 2/4; assay type: functional
Rattus norvegicus [18] = test: Forepaw treading (FPT) behavior was studied in rats after subcutaneous administration of 32 uM/Kg of compound; 5/5; assay type: functional
Rattus norvegicus [19] = test: Cage leaving response was studied in rats after subcutaneous administration of 32 uM/Kg of compound; 0/5; assay type: functional
Rattus norvegicus [20] = test: Flat body posture behavior was studied in rats after subcutaneous administration of 32 uM/Kg of compound; 5/5; assay type: functional

Chain of D(2) dopamine receptor (P14416 whole entry): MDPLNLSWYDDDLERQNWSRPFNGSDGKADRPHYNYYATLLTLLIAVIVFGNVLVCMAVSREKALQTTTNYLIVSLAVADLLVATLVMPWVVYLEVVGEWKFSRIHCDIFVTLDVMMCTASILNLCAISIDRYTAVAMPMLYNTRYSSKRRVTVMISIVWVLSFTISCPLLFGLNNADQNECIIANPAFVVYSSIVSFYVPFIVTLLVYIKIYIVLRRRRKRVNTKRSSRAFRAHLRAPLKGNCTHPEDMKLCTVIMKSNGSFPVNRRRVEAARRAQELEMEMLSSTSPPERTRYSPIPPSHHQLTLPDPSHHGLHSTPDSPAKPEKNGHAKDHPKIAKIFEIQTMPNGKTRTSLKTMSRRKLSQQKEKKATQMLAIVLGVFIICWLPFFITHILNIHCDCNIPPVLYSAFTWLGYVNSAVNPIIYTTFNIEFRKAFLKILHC

Ki [4]	Compound	Control (Rattus norvegicus [1])	Ratio (Rattus norvegicus [2])	FPT (Rattus norvegicus [3])	Control (Rattus norvegicus [5])	FBP (Rattus norvegicus [6])	Change of body temperature (Rattus norvegicus [7])	Control (Rattus norvegicus [8])	Control (Rattus norvegicus [10])	Control (Rattus norvegicus [11])	Ratio (Rattus norvegicus [12])	FPT (Rattus norvegicus [14])	FBP (Rattus norvegicus [15])	Cage leaving (Rattus norvegicus [16])	also measured
44 nM	CCCN(CCC)[C@H]1CCc2cccc(-c3ccco3)c2[C@H]1C	108%	98	0	103%	0	0.1 °C	102%	121%	109%	107	–	–	–	Cage leaving (Rattus norvegicus [9]): 3
> 1000 nM	CCCN(CCC)[C@H]1CCc2cccc(C(=O)NC(C)C)c2[C@H]1C	104%	74	–	82%	–	0 °C	59%	97%	76%	92	0	0	4	–
–	CCCN(CCC)[C@H]1CCc2cccc(O)c2[C@H]1C	109%	112	0	107%	0	-0.3 °C	118%	104%	96%	95	–	–	–	Cage leaving (Rattus norvegicus [17]): 2
–	CCCN(C(C)C)[C@H]1CCc2cccc(O)c2[C@H]1C	97%	77	–	110%	–	-0.1 °C	86%	79%	100%	80	0	0	4	–
–	CCCN(CCC)[C@H]1CCc2cccc(C(=O)c3ccccc3)c2[C@H]1C	93%	109	–	102%	–	0 °C	112%	114%	97%	123	0	0	4	–
236 nM	CCCN(CCC)[C@H]1CCc2cccc(OS(=O)(=O)C(F)(F)F)c2[C@H]1C	97%	99	–	107%	–	0.1 °C	107%	91%	99%	80	0	0	–	Cage leaving (Rattus norvegicus [13]): 3
38 nM	CCCN(CCC)[C@@H]1CCc2cccc(C(=O)NC(C)C)c2[C@@H]1C	123%	76	–	99%	–	-2.5 °C	74%	66%	94%	54	–	–	–	FPT (Rattus norvegicus [18]): 5; Cage leaving (Rattus norvegicus [19]): 0; FBP (Rattus norvegicus [20]): 5
–	CCCN(CCC)[C@@H]1CCc2cccc(C(=O)OC)c2[C@@H]1C	122%	152	–	112%	–	-2.7 °C	167%	78%	194%	64	–	–	–	Ki (D(2) dopamine receptor): 58.8 nM; FPT (Rattus norvegicus [18]): 5; Cage leaving (Rattus norvegicus [19]): 0; FBP (Rattus norvegicus [20]): 5
> 1000 nM	CCCN(CCC)[C@@H]1CCc2cccc(-c3ccco3)c2[C@@H]1C	110%	128	0	91%	0	0.1 °C	116%	111%	107%	101	–	–	–	Cage leaving (Rattus norvegicus [9]): 3
6.7 nM	CCCN(CCC)[C@@H]1CCc2cccc(OS(=O)(=O)C(F)(F)F)c2[C@@H]1C	105%	97	–	108%	–	0 °C	105%	87%	102%	82	0	0	4	Ki (D(2) dopamine receptor): 124 nM
2.6 nM	CCCN(CCC)[C@@H]1CCc2cccc(C(=O)c3ccccc3)c2[C@@H]1C	101%	110	–	105%	–	0.1 °C	117%	92%	111%	89	0	0	4	–

Compound	Ki [4]	Control (Rattus norvegicus [1])	Ratio (Rattus norvegicus [2])	FPT (Rattus norvegicus [3])	Control (Rattus norvegicus [5])	FBP (Rattus norvegicus [6])	Change of body temperature (Rattus norvegicus [7])	Control (Rattus norvegicus [8])	Control (Rattus norvegicus [10])	Control (Rattus norvegicus [11])	Ratio (Rattus norvegicus [12])	FPT (Rattus norvegicus [14])	FBP (Rattus norvegicus [15])	Cage leaving (Rattus norvegicus [16])	also measured
CCCN(CCC)[C@H]1CCc2ccccc2[C@H]1C	> 1000 nM	107%	81	–	113%	–	0.1 °C	92%	112%	111%	104	0	0	–	Cage leaving (Rattus norvegicus [13]): 3
CCCN(C(C)C)[C@@H]1CCc2cccc(O)c2[C@@H]1C	81 nM	96%	155	–	74%	–	-0.3 °C	116%	93%	225%	97	0	0	4	Ki (D(2) dopamine receptor): 614 nM
CCCN(CCC)[C@H]1CCc2cccc(C(C)=O)c2[C@H]1C	138 nM	99%	110	0	95%	0	0.1 °C	130%	93%	93%	93	–	–	–	Cage leaving (Rattus norvegicus [9]): 3
CCCN(CCC)[C@@H]1CCc2cccc(C(C)=O)c2[C@@H]1C	0.56 nM	99%	200	–	95%	–	-1.7 °C	192%	96%	203%	97	–	–	–	Ki (D(2) dopamine receptor): 40 nM; FPT (Rattus norvegicus [18]): 5; Cage leaving (Rattus norvegicus [19]): 0; FBP (Rattus norvegicus [20]): 5
CCCN(C(C)C)[C@@H]1CCc2cccc(OC)c2[C@@H]1C	116 nM	86%	102	0	99%	0	0.1 °C	102%	104%	105%	116	–	–	–	Cage leaving (Rattus norvegicus [17]): 2
CCCN(C(C)C)[C@H]1CCc2cccc(OC)c2[C@H]1C	1420 nM	87%	94	0	103%	0	0 °C	96%	110%	90%	124	–	–	–	Cage leaving (Rattus norvegicus [17]): 2
